Most compounds without a hit are left out; they make up all but 5.8% or so of the library.
IDH1 mut inh = inhibitors of IDH1 R132H reductase, primary screen, biochemical, plate reader, single point; Isocitrate dehydrogenase [NADP] cytoplasmic (Homo sapiens), O75874; inhibition, % at 10 µM; diaphorase/resazurin fluorescence, 60 min; AID 624101, 2012; actives 0.18% (n = 70,000); in the data active = inhibition above about 34%; inconclusive = no clear call, values can overlap the other calls; inactive = below about 11%;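 note: 0% = DMSO and 100% = no enzyme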
T cruzi growth-1 = T. cruzi intracellular proliferation inhibitors, primary screen, cell-based, beta-gal Tulahuen parasites, NIH3T3 host, luminescence; actives 5.9% (n = 77,000); inhibition, % at 8.34 µM; T. cruzi beta-gal in NIH3T3, GalScreen luminescence, 90 h; AID 624255, 2012;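 active = mean inhibition above about 93%, with at least 55% of replicates each passing it, limit read from the data, passing the limit was not always enough; inconclusive = only one of those two conditions holds; inactive = neither condition holds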
KDM4C inh = inhibitors of GASC-1 (KDM4C) histone demethylase, primary screen, biochemical, single concentration HTS | GST-KDM4C 2-372, H3K9me3 peptide, LANCE TR-FRET | Lysine-specific demethylase 4C (Homo sapiens), Q9H3R0 | actives 0.15% (n = 96,000) | AID 720574, 2013 | inhibition, % at 12.5 µM;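 active = mean replicate inhibition above about 25%, with at least 55% of replicates also reaching it, limit read from the data, passing the limit was not always enough; inconclusive = only one of those two conditions met; inactive = neither condition met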
Target sequence (Q9H3R0 2-372 limits assumed): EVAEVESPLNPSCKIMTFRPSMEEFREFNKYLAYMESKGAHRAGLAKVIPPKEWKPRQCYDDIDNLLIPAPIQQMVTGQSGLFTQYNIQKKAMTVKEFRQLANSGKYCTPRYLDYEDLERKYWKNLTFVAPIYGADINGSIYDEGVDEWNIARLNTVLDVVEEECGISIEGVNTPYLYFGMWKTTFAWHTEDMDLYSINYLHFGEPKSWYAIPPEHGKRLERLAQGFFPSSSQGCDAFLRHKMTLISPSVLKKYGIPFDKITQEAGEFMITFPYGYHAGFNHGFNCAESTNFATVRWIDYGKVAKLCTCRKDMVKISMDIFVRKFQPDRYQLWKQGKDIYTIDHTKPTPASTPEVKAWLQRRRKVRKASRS
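System – N-terminal GST-fused human GASC-1 (KDM4C) fragment, residues 2-372 · Input – enzyme final amount 10 nM · Technique – LANCE TR-FRET, Eu antibody, ULight-streptavidin, EDTA, ex 340 nm, em 618/671 nm · Medium – HEPES buffer, pH 7.5, plus ascorbate · Incubation – enzyme reaction 30 min, then detection 60 min, both room temperature · Reagent – H3K9me3 peptide with Fe(II)/2OG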
Pf Dd2 growth = P. falciparum Dd2 growth inhibitors, primary screen, SYBR Green fluorescence, single dose replicates. activity change, % at 10 µM. actives 2.3% (n = 94,000). 72 h; active compounds read low. AID 1159554, 2015; in the data active = activity change below about -80%; inconclusive = no clear call, values can overlap the other calls
T cruzi growth-2 = T. cruzi intracellular proliferation inhibitors, confirmation, cell-based, NIH3T3 host, beta-gal parasite, luminescence, cherry-pick | inhibition, % at 8.35 µM | AID 651739, 2012 | shares compounds with T cruzi growth-1 | T. cruzi beta-gal in NIH3T3, GalScreen luminescence, 90 h | actives 72% (n = 5,600);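 active = mean replicate inhibition above about 95% and at least 55% of replicates individually reaching it, limit read from the data; inconclusive = only one of the two criteria is met; inactive = neither criterion is met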
T cruzi growth-3 = inhibitors of intracellular T. cruzi replication, confirmation, NIH3T3 host cells, beta-gal parasites, cherry-pick, set 2; AID 651740, 2012; actives 21% (n = 5,600); shares compounds with T cruzi growth-1; T. cruzi beta-gal in NIH3T3, GalScreen luminescence, 90 h; inhibition, % at 2.09 µM;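 active = mean inhibition above about 95%, with at least 55% of replicates also reaching it, limit read from the data; inconclusive = meets just one of the two conditions; inactive = meets neither condition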;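 note: plate controls were neutral control median for no effect and positive control median for full effect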
3T3 cytotox = cytotoxicity in mouse NIH/3T3 fibroblasts, confirmation, cytotoxicity control for T. cruzi proliferation inhibitor project, cell-based, cherry-pick, single point | shares compounds with T cruzi growth-1 | NIH/3T3 viability, CellTiter-Glo ATP luminescence, 90 h | cytotoxicity (signal decrease), % at 8.35 µM | actives 14% (n = 5,600) | AID 651742, 2012;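 active = mean signal decrease across replicates above about 35% based on untreated-well scatter, with enough replicates individually passing, limit read from the data; inconclusive = no rule stated though some were filed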;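 note: 0% = median of neutral control wells and 100% = median of positive control wells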
3T3 cytotox 2 = NIH/3T3 fibroblast cytotoxicity, confirmation, cytotoxicity control, cell-based, cherry-pick, single point, set 2. shares compounds with T cruzi growth-1. NIH/3T3 viability, CellTiter-Glo ATP luminescence, 90 h. inhibition, % at 24.9 µM. actives 56% (n = 5,600). AID 651744, 2012;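 active = mean loss of cell viability signal at or above a set limit, and enough replicates individually reaching it; inconclusive = meets only the mean limit or only the replicate share; inactive = meets neither condition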;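 note: 0% = median of neutral control wells and 100% = median of positive control wells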
* hit, by the source's call; ? = inconclusive; . = not tested or not shown.

SMILES	IDH1 mut inh	T cruzi growth-1	KDM4C inh	Pf Dd2 growth	T cruzi growth-2	T cruzi growth-3	3T3 cytotox	3T3 cytotox 2
COc1ccc(C#Cc2ccc([C@@H]3[C@H]4CN(S(=O)(=O)c5ccccc5)CCCCN4[C@H]3CO)cc2)cc1	.	45.6	0.1	-59.4	.	.	.	.
C[C@H](CO)N1C[C@H](C)[C@H](CN(C)C(=O)C2CC2)Oc2cc(-c3ccccc3F)ccc2S1(=O)=O	-0.5	108.8*	-1.4	-58.0	69.8	16.4	14.7	64.5*
COc1cc(C2c3cc(O[C@@H]4O[C@H](CO)[C@@H](O)[C@H](O)[C@H]4O)c(OC)cc3CC(CO)C2CO)ccc1O (stereo not given in full)	-0.2	.	.	.	.	.	.	.
CC(C)(CCO[C@@H]1O[C@H](CO[C@@H]2OC[C@@H](O)[C@H](O)[C@H]2O)[C@@H](O)[C@H](O)[C@H]1O)C[C@@H]1C(C(=O)O)=CC[C@]2(C(=O)O)C1=CCC1[C@@]3(C)CC[C@H](O[C@@H]4O[C@H](CO[C@@H]5O[C@H](CO)[C@@H](O)[C@H](O)[C@H]5O)[C@@H](O)[C@H](O)[C@H]4O)C(C)(C)C3CC[C@]12C (stereo not given in full)	4.0	.	.	.	.	.	.	.
C[C@H](CO)N1C[C@H](C)[C@@H](CN(C)Cc2ccc(-c3ccccc3)cc2)Oc2c(NC(=O)NC3CCCCC3)cccc2C1=O	.	104.6*	.	-38.9	105.9*	88.7	-29.6	104.2*
COC(=O)c1ccccc1NC(=O)C(C)Oc1cccc(Cl)c1 (stereo not given)	0.1	.	.	.	.	.	.	.
C[C@H]1CN([C@@H](C)CO)C(=O)c2cc(NC(=O)Nc3cccc4ccccc34)ccc2O[C@H]1CN(C)Cc1ccc(-c2ccccc2)cc1	-1.3	80.6	-4.5	-11.8	.	.	.	.
O=C([C@@H]1[C@@H](CO)[C@@H]2Cn3c(ccc(C4=CCCCC4)c3=O)[C@H]1N2)N1CCC(Cc2ccccc2)CC1	.	100.4*	2.1	10.2	10.5	17.9	-21.1	-20.9
COCC(=O)N(C)C[C@H]1[C@H](c2ccc(-c3cccnc3)cc2)[C@H](CO)N1C(C)=O	.	101.4*	-1.2	23.9	6.8	-0.1	-25.6	-12.5
C[C@H](CO)N1C[C@H](C)[C@H](CN(C)C(=O)Nc2cccc3ccccc23)Oc2ccc(NC(=O)Nc3ccc(C(F)(F)F)cc3)cc2C1=O	0.4	33.3	-2.7	-62.5	.	.	.	.
O=C([C@H]1N[C@H]2c3ccc(C4=CCCCC4)c(=O)n3C[C@H]2[C@@H]1CO)N1CCC(Cc2ccccc2)CC1	.	32.9	-2.2	.	.	.	.	.
C[C@H](CO)N1C[C@H](C)[C@H](CN(C)Cc2ccc(-c3ccccc3)cc2)Oc2ccc(NC(=O)Nc3ccc(C(F)(F)F)cc3)cc2C1=O	3.6	80.7*	0.3	18.1	98.4*	87.9	13.6	105.2*
COC(=O)c1ccccc1NC(=O)CSc1nc2ccc(C)cc2[nH]1	-0.8	.	.	.	.	.	.	.
O=S(=O)(c1cccs1)N1CCCCN2[C@H](C1)[C@H](c1ccc(-c3ccccc3)cc1)[C@@H]2CO	.	100.8*	-1.0	9.5	107.7*	94.0	14.5	?
CCC(=O)N1CCCCN2[C@H](CO)[C@H](c3ccc(C#Cc4ccccc4)cc3)[C@@H]2C1	.	117.0*	-0.7	-13.8	103.8*	85.0	51.5*	58.0*
CCCC#Cc1ccc2c(c1)O[C@H](CN(C)C(=O)Nc1ccc(OC)cc1)[C@@H](C)CN([C@@H](C)CO)S2(=O)=O	-4.2	112.6*	0.2	-34.5	112.3*	70.8	28.2	-15.2
C[C@H](CO)N1C[C@H](C)[C@@H](CN(C)C(=O)Nc2ccc(C(F)(F)F)cc2)Oc2ncc(C3=CCCC3)cc2C1=O	.	102.4*	0.8	-53.7	102.9*	52.0	17.7	73.9*
COc1ccc(C#Cc2ccc([C@H]3[C@H]4CN(S(=O)(=O)c5ccccc5)CCCCN4[C@H]3CO)cc2)cc1	.	106.9*	-1.4	-46.0	110.7*	99.1*	3.5	51.9*
